Assay results taken from PMC10606955 (Chemico-biological interactions, 2023).
Several values for one entry are separate records, joined by “and”; a condition that tells them apart may be missing. Equal entries are not always repeated. Entries after “also recorded” stand apart in the source; their conditions may differ.

Legend:
[1] = target: T1, carboxylesterase 1 (CES1) (Homo sapiens, UniProt P23141); test: Concentration response curves for inhibition of CES1; assay type: biochemical; conditions: 200 μM OST, CES1 S9; for IC50: read-out: IC50 (kratom alkaloids), alkaloid 0–128 μM, 1% DMSO
T1 sequence (P23141 18-567): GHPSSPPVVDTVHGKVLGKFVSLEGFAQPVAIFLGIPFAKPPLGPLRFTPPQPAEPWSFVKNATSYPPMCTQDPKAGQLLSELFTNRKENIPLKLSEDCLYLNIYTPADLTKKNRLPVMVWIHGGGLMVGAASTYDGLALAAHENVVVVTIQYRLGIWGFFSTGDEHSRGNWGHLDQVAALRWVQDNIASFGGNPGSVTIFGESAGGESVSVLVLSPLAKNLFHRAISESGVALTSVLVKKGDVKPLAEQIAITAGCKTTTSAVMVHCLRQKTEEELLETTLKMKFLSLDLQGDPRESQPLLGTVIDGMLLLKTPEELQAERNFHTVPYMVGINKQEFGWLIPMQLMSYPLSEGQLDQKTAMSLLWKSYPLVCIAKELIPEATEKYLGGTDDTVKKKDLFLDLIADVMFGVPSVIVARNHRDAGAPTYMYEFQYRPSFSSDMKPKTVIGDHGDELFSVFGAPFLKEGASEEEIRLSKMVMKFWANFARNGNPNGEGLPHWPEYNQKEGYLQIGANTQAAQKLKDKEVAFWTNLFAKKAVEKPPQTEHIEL
How it was run: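 CES1 S9 (supernatant, 9000g, from sonicated Flp-In-293 cells expressing wild-type CES1) at 20 μg/mL in 50 mM phosphate buffer. Test compound at 0–128 μM, or extracts at 0–128 μg/mL, in 1% DMSO with 200 μM oseltamivir, 15 min at 37°C. Stopped with 4 volumes acetonitrile containing ritalinic acid internal standard. Oseltamivir carboxylate measured by LC-MS/MS and expressed relative to DMSO control; IC50 fitted by modified Hill equation.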

[2] = target: T1, carboxylesterase 1 (CES1); test: Reversible inhibition kinetics of CES1; assay type: biochemical; conditions: for α (reversible inhibition type): 1 = noncompetitive, infinity = competitive, between = mixed-type; for α (reversible inhibition type) / Vmax: mean ± S.D.; for Vmax: OC formation, fit parameter, triplicate experiments; for type of reversible inhibition of CES1: from modified Michaelis-Menten model
[3] = target: T1, carboxylesterase 1 (CES1); test: Time-dependent inhibition of CES1; assay type: biochemical; conditions: for Ratio of Preincubation to No Preincubation (IC50, alkaloids): 30 min preincubation; for IC50: mean ± S.E., 200 μM OST
[4] = human, 2g dose of kratom; cited from earlier work
[5] = Preincubation 30 min with CES1 S9

C=C[C@H]1CN2CCc3c([nH]c4cccc(OC)c34)[C@@H]2C[C@@H]1/C(=C\OC)C(=O)OC [paynantheine]
concentration dependence of CES1 inhibition [1]: concentration-dependent reversible inhibition
IC50 [1]: 32.9 µM and < 50 µM
α (reversible inhibition type) [2]: 8.439 ± 6.336
Vmax [2]: 232.2 ± 18.38 nmol/min/mg protein
type of reversible inhibition of CES1 [2]: mixed-type reversible inhibitors; also recorded: mixed competitive-noncompetitive inhibition; also recorded: mixed competitive-noncompetitive inhibitors
Ratio of Preincubation to No Preincubation (IC50, alkaloids) [3]: 1.38
IC50 ([3]; No preincubation): 32.9 ± 7.2 µM
IC50 [3, 5]: 45.6 ± 14.1 µM

CC[C@@H]1CN2CCc3c([nH]c4cccc(OC)c34)[C@H]2C[C@@H]1/C(=C\OC)C(=O)OC [speciociliatine]
concentration dependence of CES1 inhibition [1]: concentration-dependent reversible inhibition
Cmax [4]: 308 nM
α (reversible inhibition type) [2]: 2.817 ± 1.666
Vmax [2]: 210.5 ± 41.43 nmol/min/mg protein
type of reversible inhibition of CES1 [2]: mixed competitive-noncompetitive inhibitors
type of reversible inhibition of CES1 ([2]; listed as Speciociliatine): mixed-type reversible inhibitors; also recorded: mixed competitive-noncompetitive inhibition
Ratio of Preincubation to No Preincubation (IC50, alkaloids) [3]: 1.18
IC50 ([3]; No preincubation): 18.1 ± 4 µM
IC50 [3, 5]: 21.4 ± 2.48 µM

CC[C@H]1CN2CCc3c([nH]c4cccc(OC)c34)[C@@H]2C[C@@H]1/C(=C\OC)C(=O)OC [speciogynine]
concentration dependence of CES1 inhibition [1]: concentration-dependent reversible inhibition
IC50 [1]: 54.3 µM
Ratio of Preincubation to No Preincubation (IC50, alkaloids) [3]: 1.22
IC50 [3, 5]: 66.2 ± 29 µM

corynantheidine
concentration dependence of CES1 inhibition [1]: concentration-dependent reversible inhibition
α (reversible inhibition type) [2]: 8.767 ± 2.734
type of reversible inhibition of CES1 [2]: mixed-type reversible inhibitors; also recorded: mixed competitive-noncompetitive inhibition; also recorded: mixed competitive-noncompetitive inhibitors
Ratio of Preincubation to No Preincubation (IC50, alkaloids) [3]: 0.993

mitragynine
concentration dependence of CES1 inhibition [1]: concentration-dependent reversible inhibition
IC50 [1]: 38.9 µM and < 50 µM
α (reversible inhibition type) [2]: ∞
Vmax [2]: 224.2 ± 24.37 nmol/min/mg protein
type of reversible inhibition of CES1 [2]: purely competitive inhibitor; also recorded: pure competitive inhibition
Ratio of Preincubation to No Preincubation (IC50, alkaloids) [3]: 0.868
IC50 ([3]; No preincubation): 38.9 ± 16.3 µM
IC50 [3, 5]: 33.8 ± 5.47 µM
